pKd: −log10 of the molar value. Where “and” joins values, the source holds several entries; their conditions need not be identical. Equal values may be shown once.
Legend:
NoV VA387 P dimer [1] = settings: reported values; cited from earlier work
P dimer VA387 = P dimer VA387 (Human calicivirus NLV/VA98387/1998, UniProt Q913Z3); assay: Direct ESI-MS assay; assay type: binding; settings: n = 3
How it was run: (§1)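 Recombinant P dimer (P domain residues 222–539, made in E. coli via a GST fusion system) was titrated with at least four initial oligosaccharide concentrations, in triplicate. Example mix: 12 μM dimer, 80 μM ligand, 4 μM reference protein. Bound/free abundance ratios were taken as solution ratios after nonspecific-binding correction. Ka,int was fitted assuming two independent, equivalent sites.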

P dimer VA115 = biological target: T1, P dimer VA115 (Human calicivirus NLV/VA98115/1998, UniProt Q91H12); assay: Direct ESI-MS assay; assay type: binding; settings: n = 3
T1 sequence (Q91H12 227-545): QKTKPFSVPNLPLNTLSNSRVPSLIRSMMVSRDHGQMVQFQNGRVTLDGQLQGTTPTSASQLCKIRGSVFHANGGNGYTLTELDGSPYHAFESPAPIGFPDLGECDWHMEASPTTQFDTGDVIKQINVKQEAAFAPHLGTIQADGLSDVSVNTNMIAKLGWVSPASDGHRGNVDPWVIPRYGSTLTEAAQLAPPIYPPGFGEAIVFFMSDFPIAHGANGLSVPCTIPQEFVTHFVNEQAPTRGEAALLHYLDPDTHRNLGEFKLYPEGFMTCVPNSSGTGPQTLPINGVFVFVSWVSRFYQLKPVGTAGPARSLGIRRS
How it was run: as §1

NoV VA387 P dimer [2] = assay: Direct ESI-MS assay, NoV VA387 P dimer; design: species or system human NoV VA387 (GII.4); settings: intrinsic (per binding site) association constant; aqueous ammonium acetate (200 mM), pH 7, 25 °C
How it was run: (§2)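 Recombinant P dimer, buffer-exchanged into ammonium acetate and quantified by UV, was mixed (e.g., 12 μM) with ganglioside oligosaccharide (e.g., 80 μM) and reference protein (4 μM). Nanoelectrospray in negative ion mode used capillary −0.8 kV, cone 60 V and source 60 °C. Runs covered ≥4 initial ligand concentrations in triplicate. Ka,int came from bound/free abundance ratios, corrected for nonspecific binding, with two equivalent sites.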

NoV VA387 P particle [3] = assay: CaR-ESI-MS screening assay; assay type: binding, human NoV VA387 (GII.4); settings: P particle (3 μM) and 10 μM of GD1a or GD1b
NoV VA115 P dimer = assay: Direct ESI-MS assay, NoV VA115 P dimer; design: species or system human NoV VA115 (GI.3); settings: intrinsic (per binding site) association constant; aqueous ammonium acetate (200 mM), pH 7, 25 °C
How it was run: as §2

NoV VA387 VLP = assay: Proxy protein ESI-MS method, VA387 VLP; assay type: binding, human NoV VA387 (GII.4); settings: aqueous ammonium acetate (160 mM), pH 7, 25 °C; Gal-3C as proxy protein
How it was run: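 VLPs were expressed from VA387 VP1 in Sf9 cells by recombinant baculovirus and purified on a sucrose gradient, then tested at 0–570 nM (0–102.6 μM monomer). Each mix held Gal-3C proxy (3.0 μM), ubiquitin reference (1.0 μM) and GM3 trisaccharide (40 μM). Positive-mode nanoESI. Ka,int per site came from the corrected proxy bound/free ratio versus VLP concentration, using the known proxy affinity.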

NoV VA387 P particle [4] = assay: Proxy protein ESI-MS method, VA387 P particle; assay type: binding, human NoV VA387 (GII.4); settings: aqueous ammonium acetate (160 mM), pH 7, 25 °C; Gal-3C as proxy protein
How it was run: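 Gal-3C proxy (3.0 μM), ubiquitin reference (1.0 μM) and GM3 trisaccharide (40 μM) were mixed with VA387 P particle at 0–7.2 μM (0–172.8 μM monomer); the 24-mer came from E. coli. Positive-mode nanoESI. GM3-bound/free proxy ratio was measured after nonspecific-binding correction. Ka,int per site was derived from the ratio change using the known proxy association constant and binding-site concentration.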

[5] = biological target: recombinant fragment of the C-terminus of human galectin-3 (Gal-3C) (Homo sapiens, UniProt P17931); assay: ESI-MS binding of ligand to proxy protein Gal-3C; settings: association constant of proxy protein for the ligand
recombinant fragment of the C-terminus of human galectin-3 (Gal-3C), sequence (P17931 118-248 limits assumed): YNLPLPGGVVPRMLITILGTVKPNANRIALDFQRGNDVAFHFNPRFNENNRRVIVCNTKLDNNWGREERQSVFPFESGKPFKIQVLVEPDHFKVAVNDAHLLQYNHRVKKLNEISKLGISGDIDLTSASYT

P dimer VA387, sequence (Q913Z3 222-539): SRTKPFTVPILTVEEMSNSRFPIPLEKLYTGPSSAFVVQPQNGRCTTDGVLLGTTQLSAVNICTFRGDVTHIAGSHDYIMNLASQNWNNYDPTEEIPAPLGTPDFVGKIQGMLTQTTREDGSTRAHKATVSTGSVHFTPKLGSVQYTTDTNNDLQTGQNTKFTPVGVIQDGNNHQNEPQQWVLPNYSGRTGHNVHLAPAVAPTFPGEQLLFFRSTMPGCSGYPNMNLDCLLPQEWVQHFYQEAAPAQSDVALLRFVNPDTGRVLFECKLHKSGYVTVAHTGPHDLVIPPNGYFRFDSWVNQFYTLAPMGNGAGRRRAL

Compound | pKd (P dimer VA387) | pKd (P dimer VA115) | further results
CC(=O)N[C@H]1C(O)O[C@H](CO)[C@H](O)[C@@H]1O[C@@H]1O[C@H](CO)[C@H](O)[C@H](O[C@H]2O[C@H](CO)[C@H](O)[C@H](O)[C@H]2O)[C@H]1O[C@@H]1O[C@@H](C)[C@@H](O)[C@@H](O)[C@@H]1O (some centres unmarked) [B3, B type 3 tetrasaccharide] | – | – | intrinsic affinity (Ka,int) of HBGA ligands (NoV VA387 P dimer [1]): 1500 ± 150 M^–1
CC(=O)N[C@H]1[C@H](O[C@@H]2[C@H](O[C@]3(C(=O)O)C[C@H](O)[C@@H](NC(C)=O)[C@H]([C@H](O)[C@H](O)CO)O3)[C@@H](O)[C@H](O[C@H]3[C@H](O)[C@@H](O)C(O)O[C@@H]3CO)O[C@@H]2CO)O[C@H](CO)[C@H](O)[C@@H]1O[C@@H]1O[C@H](CO)[C@H](O)[C@H](O[C@]2(C(=O)O)C[C@H](O)[C@@H](NC(C)=O)[C@H]([C@H](O)[C@H](O)CO)O2)[C@H]1O (some centres unmarked) [GD1a, GD1a ganglioside oligosaccharide (Neu5Aca2-3Galb1-3GalNAcb1-4(Neu5Aca2-3)Galb1-4Glc)] | < 2.00 | 2.51 | –
CC(=O)N[C@H]1[C@H](O[C@@H]2[C@H](O[C@]3(C(=O)O)C[C@H](O)[C@@H](NC(C)=O)[C@H]([C@H](O)[C@H](O)CO)O3)[C@@H](O)[C@H](O[C@H]3[C@H](O)[C@@H](O)C(O)O[C@@H]3CO)O[C@@H]2CO)O[C@H](CO)[C@H](O)[C@@H]1O[C@@H]1O[C@H](CO)[C@H](O)[C@H](O[C@]2(C(=O)O)C[C@H](O)[C@@H](NC(C)=O)[C@H]([C@H](O)[C@H](O)CO)O2)[C@H]1O (some centres unmarked) [GD1a] | – | – | Ka,int P dimer VA387 (NoV VA387 P dimer [2]): <100 M^–1; binding to P particle, ligand tested alone (NoV VA387 P particle [3]): binds; Ka,int P dimer VA115 (NoV VA115 P dimer): 320 ± 90 M^–1
CC(=O)N[C@H]1[C@H](O[C@@H]2[C@H](O[C@]3(C(=O)O)C[C@H](O)[C@@H](NC(C)=O)[C@H]([C@H](O)[C@@H](CO)O[C@]4(C(=O)O)C[C@H](O)[C@@H](NC(C)=O)[C@H]([C@H](O)[C@H](O)CO)O4)O3)[C@@H](O)[C@H](O[C@H]3[C@H](O)[C@@H](O)C(O)O[C@@H]3CO)O[C@@H]2CO)O[C@H](CO)[C@H](O)[C@@H]1O (some centres unmarked) [GD2, GD2 ganglioside oligosaccharide (GalNAcb1-4(Neu5Aca2-8Neu5Aca2-3)Galb1-4Glc)] | 2.18 | 2.85 | –
CC(=O)N[C@H]1[C@H]([C@H](O)[C@H](O)CO)O[C@@](O[C@H](CO)[C@@H](O)[C@@H]2O[C@@](O[C@H]3[C@@H](O)[C@@H](CO)O[C@@H](O[C@H]4[C@H](O)[C@@H](O)C(O)O[C@@H]4CO)[C@@H]3O)(C(=O)O)C[C@H](O)[C@H]2NC(C)=O)(C(=O)O)C[C@@H]1O (some centres unmarked) [GD3, GD3 ganglioside oligosaccharide (Neu5Aca2-8Neu5Aca2-3Galb1-4Glc)] | 2.53 | 2.62 | –
CC(=O)N[C@H]1[C@H](O[C@@H]2[C@H](O[C@]3(C(=O)O)C[C@H](O)[C@@H](NC(C)=O)[C@H]([C@H](O)[C@H](O)CO)O3)[C@@H](O)[C@H](O[C@H]3[C@H](O)[C@@H](O)C(O)O[C@@H]3CO)O[C@@H]2CO)O[C@H](CO)[C@H](O)[C@@H]1O[C@@H]1O[C@H](CO)[C@H](O)[C@H](O)[C@H]1O (some centres unmarked) [GM1a, GM1a ganglioside oligosaccharide (Galb1-3GalNAcb1-4(Neu5Aca2-3)Galb1-4Glc)] | 2.54 | 2.60 | –
CC(=O)N[C@H]1[C@H](O[C@@H]2[C@H](O)[C@@H](O)[C@H](O[C@H]3[C@H](O)[C@@H](O)C(O)O[C@@H]3CO)O[C@@H]2CO)O[C@H](CO)[C@H](O)[C@@H]1O[C@@H]1O[C@H](CO)[C@H](O)[C@H](O[C@]2(C(=O)O)C[C@H](O)[C@@H](NC(C)=O)[C@H]([C@H](O)[C@H](O)CO)O2)[C@H]1O (some centres unmarked) [GM1b, GM1b ganglioside oligosaccharide (Neu5Aca2-3Galb1-3GalNAcb1-4Galb1-4Glc)] | 2.26 | 2.68 | –
CC(=O)N[C@H]1[C@H](O[C@@H]2[C@H](O[C@]3(C(=O)O)C[C@H](O)[C@@H](NC(C)=O)[C@H]([C@H](O)[C@H](O)CO)O3)[C@@H](O)[C@H](O[C@H]3[C@H](O)[C@@H](O)C(O)O[C@@H]3CO)O[C@@H]2CO)O[C@H](CO)[C@H](O)[C@@H]1O (some centres unmarked) [GM2, GM2 ganglioside oligosaccharide (GalNAcb1-4(Neu5Aca2-3)Galb1-4Glc)] | 2.56 | 2.85 | –
CC(=O)N[C@H]1[C@H]([C@H](O)[C@H](O)CO)O[C@@](O[C@H]2[C@@H](O)[C@@H](CO)O[C@@H](O[C@H]3[C@H](O)[C@@H](O)C(O)O[C@@H]3CO)[C@@H]2O)(C(=O)O)C[C@@H]1O (some centres unmarked) [GM3, GM3 ganglioside oligosaccharide (GM3 trisaccharide, Neu5Aca2-3Galb1-4Glc)] | 3.18 | 3.11 | –
CC(=O)N[C@H]1[C@H]([C@H](O)[C@H](O)CO)O[C@@](O[C@H]2[C@@H](O)[C@@H](CO)O[C@@H](O[C@H]3[C@H](O)[C@@H](O)C(O)O[C@@H]3CO)[C@@H]2O)(C(=O)O)C[C@@H]1O (some centres unmarked) [GM3] | – | – | Ka,int P dimer VA387 (NoV VA387 P dimer [2]): 1500 M^–1 and 1500 ± 150 M^–1; affinity (Ka,int) for VA387 VLP (NoV VA387 VLP): 5500 ± 600 M^–1; affinity (Ka,int) for VA387 P particle (NoV VA387 P particle [4]): 2600 ± 200 M^–1; Ka,int P dimer VA115 (NoV VA115 P dimer): 1300 ± 130 M^–1; affinity for Gal-3C [5]: (1.20 ± 0.02) × 10^4 M^–1
CC(=O)N[C@H]1[C@H](O[C@@H]2[C@H](O[C@]3(C(=O)O)C[C@H](O)[C@@H](NC(C)=O)[C@H]([C@H](O)[C@@H](CO)O[C@]4(C(=O)O)C[C@H](O)[C@@H](NC(C)=O)[C@H]([C@H](O)[C@@H](CO)O[C@]5(C(=O)O)C[C@H](O)[C@@H](NC(C)=O)[C@H]([C@H](O)[C@H](O)CO)O5)O4)O3)[C@@H](O)[C@H](O[C@H]3[C@H](O)[C@@H](O)C(O)O[C@@H]3CO)O[C@@H]2CO)O[C@H](CO)[C@H](O)[C@@H]1O[C@@H]1O[C@H](CO)[C@H](O)[C@H](O)[C@H]1O (some centres unmarked) [GT1c, GT1c ganglioside oligosaccharide (Galb1-3GalNAcb1-4(Neu5Aca2-8Neu5Aca2-8Neu5Aca2-3)Galb1-4Glc)] | – | – | Ka,int (P dimer VA387): <100 M⁻¹; Ka,int (P dimer VA115): 260 ± 110 M⁻¹
CC(=O)NC1C(OC2C(CO)OC(OC3C(CO)OC(O)C(O)C3O)C(O)C2OC2(C(=O)O)CC(O)C(NC(C)=O)C(C(O)C(CO)OC3(C(=O)O)CC(O)C(NC(C)=O)C(C(O)C(CO)OC4(C(=O)O)CC(O)C(NC(C)=O)C(C(O)C(O)CO)O4)O3)O2)OC(CO)C(O)C1O (centres unmarked) [GT2, GT2 ganglioside oligosaccharide (GalNAcb1-4(Neu5Aca2-8Neu5Aca2-8Neu5Aca2-3)Galb1-4Glc)] | < 2.00 | 2.36 | –
CC(=O)NC1C(O)CC(OC2C(O)C(OC3C(CO)OC(O)C(O)C3O)OC(CO)C2OC2OC(CO)C(O)C(OC3OC(CO)C(O)C(O)C3OC3OC(C)C(O)C(O)C3O)C2NC(C)=O)(C(=O)O)OC1C(O)C(O)CO (centres unmarked) [fucosyl-GM1, fucosyl-GM1 ganglioside oligosaccharide (Fuc-GM1; Fuca1-2Galb1-3GalNAcb1-4(Neu5Aca2-3)Galb1-4Glc)] | 2.66 | 2.78 | –
